Reference: ChEMBL document CHEMBL1121663, “(Acylaryloxy)acetic acid diuretics. 3. 2,3-Dihydro-5-acyl-2-benzofurancarboxylic acids, a new class of uricosuric diuretics” (1981)

Columns and labels:
[1] = tested on: Canis familiaris; test: Compound was tested for diuretic activity in dogs at 5 mg/kg dose after oral administration measured as microequivalent of K+/minute; assay type: functional, Canis lupus familiaris, Urine
Outline: (§1)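 Oral dog test: water loading (250 mL po, then 500 mL 1 h later). One hour later bladders were emptied by catheter and compound or placebo given in gelatin capsules. Dogs were kept in metabolism cages. Voided urine plus catheterized bladder urine was pooled at 5 h, and Na+, K+ and Cl- were measured by standard methods. Geometric means are reported.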

[2] = tested on: Rattus norvegicus; test: Natriuretic activity in rats at 3 mg/kg of dosage; mequiv of Na; assay type: functional
Outline: (§2)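 Rats housed three per metabolism cage received placebo vehicle or compound as a suspension in a final volume of 5.0 mL orally, with placebo groups run concurrently. Urine was collected over 0–5 h and analysed for Na+, K+ and Cl− by standard methods. Values are mequiv per cage, given as geometric means of three cages per dose level.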

[3] = tested on: Rattus norvegicus; test: Natriuretic activity in rats at 81 mg/kg of dosage; mequiv of Na; assay type: functional; outline: as §2
[4] = tested on: Canis familiaris; test: Compound was tested for diuretic activity in dogs at 5 mg/kg dose after intravenous administration measured as microequivalent of Na+/minute; 52/264 (Control/Drug treated); assay type: functional, Canis lupus familiaris, Urine
[5] = tested on: Rattus norvegicus; test: Natriuretic activity in rats at 9 mg/kg of dosage; mequiv of Na; assay type: functional; outline: as §2
[6] = tested on: Rattus norvegicus; test: Natriuretic activity in rats at 27 mg/kg of dosage; mequiv of Na; assay type: functional; outline: as §2
[7] = tested on: Canis familiaris; test: Compound was tested for diuretic activity in dogs at 5 mg/kg dose after oral administration measured as microequivalent of Na+/minute; assay type: functional, Canis lupus familiaris, Urine; outline: as §1
[8] = tested on: Canis familiaris; test: Compound was tested for diuretic activity in dogs at 5 mg/kg dose after intravenous administration measured as microequivalent of K+/minute; 6/18 (Control/Drug treated); assay type: functional, Canis lupus familiaris, Urine
Outline: (§3)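 Intravenous dog clearance study. A priming iv injection of 1.5 mL/kg isoosmotic pH 7.4 phosphate buffer (20 mg PO4/kg) was given first. This was followed by infusion of 3 mL/min pH 7.4 buffer containing 4% mannitol (6.9 mg PO4/min) throughout the experiment. Urinary Na+, K+ and Cl- were measured by standard methods. Each value is the mean of the two highest consecutive 15-min collections.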

[9] = tested on: Canis familiaris; test: Compound was tested for diuretic activity in dogs at 5 mg/kg dose after oral administration measured as microequivalent of Cl-/minute; assay type: functional, Canis lupus familiaris, Urine; outline: as §1
[10] = tested on: Canis familiaris; test: Compound was tested for diuretic activity in dogs at 5 mg/kg dose after intravenous administration measured as microequivalent of Cl-/minute; 16/271 (Control/Drug treated); assay type: functional, Canis lupus familiaris, Urine; outline: as §3
[11] = tested on: Canis familiaris; test: Diuretic activity in dogs following 5 mg/kg oral administration.
[12] = tested on: Canis familiaris; test: Compound was tested for diuretic activity in dogs at 5 mg/kg dose after intravenous administration measured as microequivalent of K+/minute; 4/54 (Control/Drug treated); assay type: functional, Canis lupus familiaris, Urine; outline: as §3
[13] = Compound was tested for natriuretic activity in chimpanzee at 5 mg/kg dose activity is measured as ratio of clearance of urate / […]; Curate/Cinulin; assay type: functional
Outline: (§4)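 Inulin iv gave GFR; urate and inulin clearances and Na+, K+, Cl- excretion were measured by AutoAnalyzer. Controls were three 20-min periods; compound was given orally in aqueous solution via nasal catheter. Response was the mean of eight 15-20 min periods, reported as treatment minus control from single experiments.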

[14] = tested on: Canis familiaris; test: Compound was tested for diuretic activity in dogs at 5 mg/kg dose after intravenous administration measured as microequivalent of Cl-/minute; 12/586 (Control/Drug treated); assay type: functional, Canis lupus familiaris, Urine; outline: as §3
[15] = tested on: Canis familiaris; test: Compound was tested for diuretic activity in dogs at 5 mg/kg dose after intravenous administration, activity is expressed as urine volume; 1/6; assay type: functional, Canis lupus familiaris
[16] = tested on: Pan troglodytes; test: Compound was tested for natriuretic activity in chimpanzee at 5 mg/kg dose activity is measured as microequivalent of Na+/m; muequiv of Na+/minute; assay type: functional; outline: as §4

For `O=C(O)C1Cc2cc(S(=O)(=O)c3cccs3)c(Cl)c(Cl)c2O1` (stereo not given), the Oral activity [1] was 1.4, the Oral activity [2] was 10 and the Oral activity [3] was 65. The Na+ excretion [4] was 264 µequiv/min, the Oral activity [5] was 19 and the Oral activity [6] was 44. For the same compound, the Oral activity [7] was 7.6, the K+ excretion [8] was 18 µequiv/min and the Oral activity [9] was 9.1. The Cl- excretion [10] was 271 µequiv/min and the Urine volume [11] was 246 mL.

Work on `O=C(O)C1Cc2cc(C(O)c3cccs3)c(Cl)c(Cl)c2O1` (stereo not given) yielded a K+ excretion [12] of 54 µequiv/min, an Oral activity [2] of 25 and an Oral activity [3] of 180. The Oral activity [5] was 40, the Ratio [13] was 0.15 and the Cl- excretion [14] was 586 µequiv/min. It also gave a Urine volume [15] of 1 mL/min, an Oral activity [6] of 80 and an Oral activity [16] of 550.
